Active and inactive are the calls of the source. Numbered stars: 1 amine (or outer) side, 2 acyl side, 3 side chain; on linkers, the order of the positions; unused ones are H or OH. Square brackets hold non-standard residues; d marks the D form. Peptide text beside a SMILES is read from it. X1 = O=C1[C@@H](N[*:1])Cc2ccccc2CN1CCC(=O)[*:2]; Phe(4-F) = N[C@@H](Cc1ccc(F)cc1)C(=O)O; Dmt = Cc1cc(O)cc(C)c1C[C@H](N)C(=O)O
Columns and labels:
Mus musculus [1] = assay: Antiallodynic activity in albino Swiss CD1 IGS mouse model of streptozocin-induced type1 diabetic neuropathic pain assessed as increase in mechanical threshold for paw withdrawal at 0.005 nmol, it administered on day 10 after STZ injection measured at 180 mins post dose by Von Frey test; assay type: functional, organism-based
Outline: (§1)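 Male CD-1 mice (30–35 g). CCI: sciatic constriction injury, tested on days 7–16 after surgery. STZ diabetes: single ip streptozocin 200 mg/kg; mice with glucose >300 mg/dL included, tested on day 10. Drug in water for injection, given it (5 µL, L5–L6 lumbar puncture) to conscious mice. von Frey (cutoff 6 g) or cold plate (2 °C, 30 s cutoff, paw lift) at 30, 90, 180 min; 6–8 mice/group.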

Mus musculus [2] = assay: Antiallodynic activity in albino Swiss CD1 IGS mouse model of streptozocin-induced type1 diabetic neuropathic pain assessed as increase in mechanical threshold for paw withdrawal at 0.005 nmol, it administered on day 10 after STZ injection measured at 30 mins post dose by Von Frey test; assay type: functional, organism-based; outline: as §1
Mus musculus [3] = assay: Antihyperalgesic activity in albino Swiss CD1 IGS mouse model of streptozocin-induced type1 diabetic neuropathic pain assessed as increase in paw withdrawal latency at 0.005 nmol, it administered on day 10 after STZ injection measured at 180 mins post dose by […]; assay type: functional, organism-based; outline: as §1
Mus musculus [4] = assay: Antihyperalgesic activity in intrathecally dosed albino Swiss CD1 IGS mouse model of chronic constriction injury-induced neuropathic pain assessed as increase in paw withdrawal latency administered on day 7 to 16 after CCI surgery measured 30 mins post dose by cold plate test; assay type: functional
Outline: (§2)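 Male Albino Swiss CD-1 mice (30–35 g), sciatic chronic constriction injury under chloral hydrate; tested days 7–16 post-surgery. Compound in water for injection, 5 µL intrathecal by lumbar puncture L5–L6 in awake mice.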

Nociceptin receptor [5] = target: T1, Nociceptin receptor (Homo sapiens, UniProt P41146); assay: Displacement of [3H]OFQ/nociceptin from human nociceptin receptor expressed in HEK293 cell membrane incubated for 1 hr by TopCount scintillation counting method; assay type: cell membranes
Mus musculus [6] = assay: Neurotoxicity in intrathecally dosed albino Swiss CD1 IGS mouse assessed as motor impairment measured after 15 to 120 mins post dose by rotarod test; assay type: toxicity, organism-based; conditions: in vivo, icv_or_intrathecal
Outline: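 Intrathecal dosing (water for injection, 5 µL) to male CD-1 mice. After three training sessions, mice placed on accelerating rod (2 to 40 rpm over 300 s cutoff); tested 15 and 120 min after injection.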

Mus musculus [7] = assay: (§3) Antiallodynic activity in intrathecally dosed albino Swiss CD1 IGS mouse model of chronic constriction injury-induced neuropathic pain assessed as increase in mechanical threshold for paw withdrawal administered on day 7 to 16 after CCI surgery measured 30 mins post dose by Von Frey test; assay type: functional; outline: as §2
Nociceptin receptor [8] = target: T1, Nociceptin receptor; assay: Agonist activity at human nociceptin receptor expressed in CHO cell membrane incubated for 60 mins by [35S]GTPgammaS binding assay relative to control; assay type: functional, cell membranes
Mus musculus [9] = assay: Antihyperalgesic activity in albino Swiss CD1 IGS mouse model of chronic constriction injury-induced neuropathic pain assessed as increase in paw withdrawal latency at 10 ug, it administered on day 7 to 16 after CCI surgery measured 30 mins post dose by cold plate test relative to control; assay type: functional
Mus musculus [10] = assay: as §3, with “in” for “in intrathecally dosed”, “withdrawal at 10 ug, it” for “withdrawal”, “test relative to control” for “test”; assay type: functional
Mus musculus [11] = assay: Antinociceptive activity in iv dosed C57BL6 mouse model of acute pain assessed as increase in withdrawal latency from radiant heat source measured after 5 to 120 mins by tail flick assay; assay type: functional, organism-based
Outline: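 Male C57BL6 mice (20–25 g), restrained; compound or saline control injected intravenously into tail vein. Radiant heat light beam applied to ventral tail; latency to withdrawal or tail shake recorded at baseline and 5, 15, 30, 60, 120 min post-injection. Latencies normalized as %MPE (mean ± SEM); groups of 8–10 mice.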

Mus musculus [12] = assay: Antinociceptive activity in C57BL6 mouse model of acute pain assessed as increase in withdrawal latency from radiant heat source at 390 nmol/kg, iv measured after 15 to 30 mins by tail flick assay; assay type: functional, organism-based
Outline: (§4)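 Male C57BL6 mice (20–25 g); compound or saline given iv into tail vein (po also tested). Radiant heat on ventral tail, latency to withdrawal/shaking recorded at baseline and 5, 15, 30, 60, 120 min (later points also reported); normalized as %MPE; 8–10 mice per group.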

Mus musculus [13] = assay: Antinociceptive activity in C57BL6 mouse model of acute pain assessed as increase in withdrawal latency from radiant heat source at 10 ug, iv measured after 5 to 120 mins by tail flick assay relative to control; assay type: functional
Mus musculus [14] = assay: Antihyperalgesic activity in albino Swiss CD1 IGS mouse model of chronic constriction injury-induced neuropathic pain assessed as increase in paw withdrawal latency at >10 ug, it administered on day 7 to 16 after CCI surgery measured 30 mins post dose by cold plate test relative to control; assay type: functional
Mus musculus [15] = assay: Antinociceptive activity in C57BL6 mouse model of acute pain assessed as increase in withdrawal latency from radiant heat source at >10 ug, iv measured after 5 to 120 mins by tail flick assay relative to control; assay type: functional
Mus musculus [16] = assay: as §3, with “in” for “in intrathecally dosed”, “withdrawal at >10 ug, it” for “withdrawal”, “test relative to control” for “test”; assay type: functional
Mus musculus [17] = assay: Antinociceptive activity in C57BL6 mouse model of acute pain assessed as increase in withdrawal latency from radiant heat source at 390 nmol/kg, iv measured after 60 mins by tail flick assay; assay type: functional, organism-based; outline: as §4
Mus musculus [18] = assay: Antiallodynic activity in albino Swiss CD1 IGS mouse model of streptozocin-induced type1 diabetic neuropathic pain assessed as increase in mechanical threshold for paw withdrawal at 0.007 nmol, it administered on day 10 after STZ injection measured at 30 mins post dose by Von Frey test; assay type: functional, organism-based
Outline: (§5)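 Male Albino Swiss CD-1 mice made diabetic by single ip streptozocin 200 mg/kg; glucose >300 mg/dL required; tested day 10. Compound in water for injection, 5 µL intrathecal at L5–L6; von Frey or cold plate (2 °C, 30 s cutoff) at 30, 90, 180 min; 6–8 mice per group.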

Nociceptin receptor [19] = target: T1, Nociceptin receptor; assay: Antagonist activity at human nociceptin receptor expressed in HEK293 cells assessed as inhibition of OFQ/nociceptin-induced suppression of cAMP accumulation up to 20 uM preincubated for 15 mins followed by OFQ/nociceptin addition by luciferase reporter gene assay; assay type: functional, cell-based
Mus musculus [20] = assay: Antihyperalgesic activity in albino Swiss CD1 IGS mouse model of streptozocin-induced type1 diabetic neuropathic pain assessed as increase in paw withdrawal latency at 0.007 nmol, it administered on day 10 after STZ injection measured at 180 mins post dose by […]; assay type: functional, organism-based; outline: as §5
Mus musculus [21] = assay: Antiallodynic activity in albino Swiss CD1 IGS mouse model of streptozocin-induced type1 diabetic neuropathic pain assessed as increase in mechanical threshold for paw withdrawal at 0.007 nmol, it administered on day 10 after STZ injection measured at 180 mins post dose by Von Frey test; assay type: functional, organism-based; outline: as §5
Nociceptin receptor [22] = target: T1, Nociceptin receptor; assay: Agonist activity at human nociceptin receptor expressed in HEK293 cells assessed as inhibition of forskolin-stimulated cAMP production up to 10 uM preincubated for 15 mins followed by forskolin addition measured for 90 mins by luciferase reporter gene assay; assay type: functional, cell-based
Outline: (§6)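 HEK293 cells stably expressing human NOP and GloSensor, in Hepes buffer pH 7.4 with 1 mM d-luciferin, pre-equilibrated 2 h at 25 °C. Compound at various concentrations added 15 min before forskolin (0.5 µM final); luminescence read kinetically for 90 min at 25 °C with 0.5 mM IBMX. At least two experiments in duplicate.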

Nociceptin receptor [23] = target: T1, Nociceptin receptor; assay: Partial agonist activity at human nociceptin receptor expressed in HEK293 cells assessed as inhibition of forskolin-stimulated cAMP production preincubated for 15 mins followed by forskolin addition measured for 90 mins by luciferase reporter gene assay relative to nociceptin; assay type: functional, cell-based; outline: as §6
Mus musculus [24] = assay: Antiallodynic activity in albino Swiss CD1 IGS mouse model of streptozocin-induced type1 diabetic neuropathic pain assessed as increase in mechanical threshold for paw withdrawal at 0.008 nmol, it administered on day 10 after STZ injection measured at 180 mins post dose by Von Frey test; assay type: functional, organism-based; outline: as §5
Mus musculus [25] = assay: Antihyperalgesic activity in albino Swiss CD1 IGS mouse model of streptozocin-induced type1 diabetic neuropathic pain assessed as increase in paw withdrawal latency at 0.008 nmol, it administered on day 10 after STZ injection measured at 180 mins post dose by […]; assay type: functional, organism-based; outline: as §5
Mus musculus [26] = assay: Antiallodynic activity in albino Swiss CD1 IGS mouse model of streptozocin-induced type1 diabetic neuropathic pain assessed as increase in mechanical threshold for paw withdrawal at 0.008 nmol, it administered on day 10 after STZ injection measured at 30 mins post dose by Von Frey test; assay type: functional, organism-based; outline: as §5
Mus musculus [27] = organism: Mus musculus; assay: Neurotoxicity in albino Swiss CD1 IGS mouse assessed as motor impairment at 0.5 nmol, it measured after 15 to 120 mins post dose by rotarod test; assay type: toxicity, organism-based; conditions: in vivo, icv_or_intrathecal
Outline: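 CD-1 mice given intrathecal compound (5 µL, L5–L6), tested at 15 and 120 min on accelerating rotarod, 2 to 40 rpm over 300 s cutoff, after three training sessions.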

T1 sequence (P41146 whole entry): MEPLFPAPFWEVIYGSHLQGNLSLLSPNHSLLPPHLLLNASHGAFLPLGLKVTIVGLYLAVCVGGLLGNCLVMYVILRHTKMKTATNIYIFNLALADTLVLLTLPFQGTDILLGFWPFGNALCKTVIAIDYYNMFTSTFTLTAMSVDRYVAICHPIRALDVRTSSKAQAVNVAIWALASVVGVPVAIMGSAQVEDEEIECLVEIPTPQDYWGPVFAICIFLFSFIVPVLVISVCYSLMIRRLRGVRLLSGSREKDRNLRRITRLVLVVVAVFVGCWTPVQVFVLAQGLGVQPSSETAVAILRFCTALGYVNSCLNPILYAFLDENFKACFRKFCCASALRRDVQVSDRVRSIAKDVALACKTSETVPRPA

Compound: Cc1cc(O)cc(C)c1C[C@H](N)C(=O)N[C@H](CCCNC(=N)N)C(=O)N[C@H]1Cc2ccccc2CN(CCC(=O)N[C@@H](CCCNC(=N)N)C(=O)N[C@@H](Cc2ccc(O)cc2)C(=O)N[C@@H](Cc2ccc(O)cc2)C(=O)N[C@@H](CCCNC(=N)N)C(=O)N[C@@H](Cc2c[nH]c3ccccc23)C(=O)N[C@@H](CCCNC(=N)N)C(N)=O)C1=O (H-[Dmt][dR][X1]RYYRWR-NH2)
- Activity (Mus musculus [1]): inactive
- Activity (Mus musculus [2]): Active
- Activity (Mus musculus [3]): inactive
- ED50 (Mus musculus [4]): 0.002 nmol
- Ki (Nociceptin receptor [5]): 47 nM
- Activity (Mus musculus [6]): Non-toxic
- ED50 (Mus musculus [7]): 0.0009 nmol

Compound: CC(=O)N[C@@H](CCCNC(=N)N)C(=O)N[C@@H](Cc1ccc(O)cc1)C(=O)N[C@@H](Cc1ccc(F)cc1)C(=O)N[C@@H](CCCNC(=N)N)C(=O)N[C@@H](Cc1c[nH]c2ccccc12)C(=O)N[C@@H](CCCNC(=N)N)C(N)=O (Ac-RY[Phe(4-F)]RWR-NH2)
- Activity (Nociceptin receptor [8]): 70%

Compound: Cc1cc(O)cc(C)c1C[C@H](NC(=O)[C@H](Cc1ccc(O)cc1)NC(=O)[C@H](CCCNC(=N)N)NC(=O)CCN1Cc2ccccc2C[C@H](NC(=O)[C@@H](CCCNC(=N)N)NC(=O)[C@@H](N)Cc2c(C)cc(O)cc2C)C1=O)C(=O)N[C@@H](CCCNC(=N)N)C(=O)N[C@@H](Cc1c[nH]c2ccccc12)C(=O)N[C@@H](CCCNC(=N)N)C(N)=O (H-[Dmt][dR][X1]RY[Dmt]RWR-NH2)
- Activity (Mus musculus [1]): inactive
- Activity (Mus musculus [2]): Active
- Activity (Mus musculus [3]): inactive
- ED50 (Mus musculus [4]): 0.005 nmol
- Activity (Mus musculus [6]): Non-toxic
- ED50 (Mus musculus [7]): 0.0009 nmol

Compound: CN1CC[C@]23c4c5ccc(O)c4O[C@H]2[C@@H](O)C=C[C@H]3[C@H]1C5 [MORPHINE]
- MPE (Mus musculus [9]): 30.15%
- MPE (Mus musculus [10]): 36.5%
- Activity (Mus musculus [11]): Dose-dependent effect
- Activity (Mus musculus [12]): Active
- ED50 (Mus musculus [4]): 7.46 nmol
- MPE (Mus musculus [13]): 63.8%
- MPE (Mus musculus [14]): 50%
- MPE (Mus musculus [15]): 100%
- MPE (Mus musculus [16]): 50%
- Activity (Mus musculus [17]): inactive
- ED50 (Mus musculus [7]): 7 nmol

Compound: CC[C@H](C)[C@H](NC(=O)[C@H](CCCNC(=N)N)NC(=O)[C@H](Cc1ccc(O)cc1)NC(=O)[C@H](Cc1ccc(O)cc1)NC(=O)[C@@H](N)CCCNC(=N)N)C(=O)N[C@@H](CCCCN)C(N)=O
- Activity (Mus musculus [18]): Active
- inhibition (Nociceptin receptor [19]): inactive
- Activity (Mus musculus [20]): inactive
- Activity (Mus musculus [21]): inactive
- Activity (Nociceptin receptor [22]): inactive
- Activity (Mus musculus [6]): Non-toxic

Compound: CC[C@H](C)[C@@H](NC(=O)[C@H](CCCNC(=N)N)NC(=O)[C@H](Cc1ccc(O)cc1)NC(=O)[C@H](Cc1ccc(O)cc1)NC(=O)[C@H](CCCNC(=N)N)NC(C)=O)C(=O)N[C@@H](CCCCN)C(N)=O
- inhibition (Nociceptin receptor [23]): 70%
- Activity (Mus musculus [24]): inactive
- Activity (Mus musculus [25]): inactive
- inhibition (Nociceptin receptor [19]): inactive
- Activity (Mus musculus [26]): Active

Compound: Cc1cc(O)cc(C)c1C[C@H](N)C(=O)N[C@H](CCCNC(=N)N)C(=O)N[C@H]1Cc2ccccc2CN(CCC(=O)N[C@@H](CCCNC(=N)N)C(=O)N[C@@H](Cc2ccc(O)cc2)C(=O)N[C@@H](Cc2ccc(F)cc2)C(=O)N[C@@H](CCCNC(=N)N)C(=O)N[C@@H](Cc2c[nH]c3ccccc23)C(=O)N[C@@H](CCCNC(=N)N)C(N)=O)C1=O (H-[Dmt][dR][X1]RY[Phe(4-F)]RWR-NH2)
- Activity (Mus musculus [1]): inactive
- Activity (Mus musculus [2]): Active
- Activity (Mus musculus [3]): inactive
- Activity (Mus musculus [27]): Toxic

From ChEMBL document CHEMBL3808291, “Bifunctional Peptide-Based Opioid Agonist-Nociceptin Antagonist Ligands for Dual Treatment of Acute and Neuropathic Pain” (J Med Chem, 2016)
